The term IC50 denotes the concentration at which inhibition is half-maximal.

SMILES strings stand for the structures.

Data on 16 compounds can be found in ChEMBL document CHEMBL1795266, “Synthesis and evaluation of monoamidoxime derivatives: toward new antileishmanial compounds” (Eur J Med Chem, 2011).

One data set concerns Leishmania donovani. Nature of the data set: Antileishmanial activity against Leishmania donovani MHOM/IN/00/DEVI promastigote after 72 hrs by MTT assay. Type of data set: functional, organism-based. Summed up:
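Promastigotes were seeded at 10⁶ parasites/mL in medium containing penicillin and streptomycin, with a range of compound concentrations in duplicate (DMSO under 0.5% v/v final). After MTT addition, plates stood 6 h at 27 °C and were spun at 900 G for 10 min. The pellet was dissolved in DMSO and read at 570 nm. IC50 (50% loss of metabolic activity versus control) came from nonlinear dose-response regression.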
In general terms: Tetrazolium assays rely on reduction of a dye to a coloured formazan, in cell work by metabolically active cells.

Data set [1] is described as follows: Selectivity index, ratio of IC50 for mouse J774A1 cells to IC50 for Leishmania donovani MHOM/IN/OO/DEVI promastigote. Type of data set: toxicity, cell-based, J774.A1. Conditions: read-out: Ratio IC50.
For a further data set, the system named is J774.A1. Put plainly: Cytotoxic activity against mouse J774A1 cells after 72 hrs by MTT assay. Type of data set: cell-based. Conditions: J774.A1, 72 h. Put shortly:
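J774A.1 macrophages were grown in medium with 10% FCS, 2 mM L-glutamine, penicillin and streptomycin. Cells were seeded at 5 × 10⁴ cells/mL with a concentration range in duplicate (DMSO under 0.5% v/v final) and held 72 h at 37 °C, 6% CO₂. MTT was added at 0.5 mg/mL in RPMI 1640 for 2 h at 37 °C. Formazan was dissolved in DMSO and read at 570 nm. IC50 came from nonlinear regression, as the mean of three independent experiments.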

Take `CC1(Cc2ccccc2)CC(S(=O)(=O)c2ccc(C(F)(F)F)cc2)=C(c2ccc(/C(N)=N/O)cc2)O1` (stereo unspecified): the IC50 with Leishmania donovani is 7.89 µM; with J774.A1, 30.5 µM. Besides, in data set [1], the selectivity ratio was 3.87.

For `CC1(Cc2ccccc2)CC(S(=O)(=O)c2ccc(F)cc2)=C(c2ccc(/C(N)=N/O)cc2)O1` (stereo unspecified), the values for the IC50 in the data set on Leishmania donovani and with J774.A1 were 7.15 µM and 45.5 µM, respectively. For the same compound, the selectivity ratio in data set [1] amounted to 6.37.

In the case of `CC1(Cc2ccccc2)CC(S(=O)(=O)c2ccc(Cl)cc2)=C(c2ccc(/C(N)=N/O)cc2)O1` (stereo unspecified), the IC50 in the data set with Leishmania donovani is 7.4 µM; in the data set with J774.A1, 27.4 µM. Further, the selectivity ratio in data set [1] was 3.71.

As to `CC1(Cc2ccccc2)CC(S(=O)(=O)c2ccc(Br)cc2)=C(c2ccc(/C(N)=N/O)cc2)O1` (stereo unspecified), the IC50 in the data set on Leishmania donovani was 5.21 µM; in the data set with J774.A1 it was 20.1 µM. Moreover, in data set [1], the selectivity ratio was found to be 3.85.

Take `CC1(Cc2ccccc2)CC(S(=O)(=O)c2ccc(I)cc2)=C(c2ccc(/C(N)=N/O)cc2)O1` (stereo unspecified): the IC50 in the data set with Leishmania donovani was found to be 6.89 µM; in the data set with J774.A1, 11.8 µM. Moreover, the selectivity ratio in data set [1] worked out at 1.72.

With `CC1(Cc2ccccc2)CC(S(=O)(=O)c2ccc([N+](=O)[O-])cc2)=C(c2ccc(/C(N)=N/O)cc2)O1` (stereo unspecified), the IC50 worked out at 19.4 µM with Leishmania donovani and 50.6 µM with J774.A1. Also, the selectivity ratio in data set [1] turned out to be 2.61.

On to `COc1ccc(S(=O)(=O)C2=C(c3ccc(/C(N)=N/O)cc3)OC(C)(Cc3ccccc3)C2)cc1` (stereo unspecified), for which the IC50 turned out to be 7.49 µM with Leishmania donovani and 9.03 µM in the data set on J774.A1. In addition, the selectivity ratio in data set [1] turned out to be 1.21.

In the case of `CC1(Cc2ccccc2)CC(S(=O)(=O)c2ccc(/C(N)=N\O)cc2)=C(c2ccc(C(F)(F)F)cc2)O1` (stereo unspecified), the figures for the IC50 with Leishmania donovani and with J774.A1 were 8.46 µM and 11.9 µM, respectively. The selectivity ratio in data set [1] came to 1.4.

For the compound `CC1(Cc2ccccc2)CC(S(=O)(=O)c2ccc(/C(N)=N\O)cc2)=C(c2ccc(F)cc2)O1` (stereo unspecified), the half-maximal inhibitory concentration (IC50) with Leishmania donovani came out at 30.7 µM; in the data set on J774.A1 it was 36.2 µM. In data set [1], the selectivity ratio is 1.18.

With `CC1(Cc2ccccc2)CC(S(=O)(=O)c2ccc(/C(N)=N\O)cc2)=C(c2ccc(Cl)cc2)O1` (stereo unspecified), the figures for the IC50 in the data set on Leishmania donovani and with J774.A1 were 9.87 µM and 7.05 µM, respectively. For the same compound, the selectivity ratio in data set [1] was found to be 0.71.

As for `CC1(Cc2ccccc2)CC(S(=O)(=O)c2ccc(/C(N)=N\O)cc2)=C(c2ccc(Br)cc2)O1` (stereo unspecified), the IC50 in the data set on Leishmania donovani came out at 8.95 µM; in the data set on J774.A1, 9.78 µM. Also, the selectivity ratio in data set [1] stood at 1.09.

Take `CC1(Cc2ccccc2)CC(S(=O)(=O)c2ccc(/C(N)=N\O)cc2)=C(c2ccc(I)cc2)O1` (stereo unspecified): the IC50 was 6.63 µM with Leishmania donovani and 8.08 µM in the data set on J774.A1. Also, in data set [1], the selectivity ratio was 1.22.

On to `CC1(Cc2ccccc2)CC(S(=O)(=O)c2ccc(/C(N)=N\O)cc2)=C(c2ccc([N+](=O)[O-])cc2)O1` (stereo unspecified), for which the values for the IC50 in the data set on Leishmania donovani and in the data set with J774.A1 were 18.8 µM and 18.5 µM, respectively. Further, the selectivity ratio in data set [1] was found to be 0.98.

On to `C[C@@H]1[C@H](O)[C@@H](C)/C=C/C=C/C=C/C=C/C=C/C=C/C=C/[C@H](O[C@@H]2O[C@H](C)[C@@H](O)[C@H](N)[C@@H]2O)C[C@@H]2O[C@](O)(C[C@@H](O)C[C@@H](O)[C@H](O)CC[C@@H](O)C[C@@H](O)CC(=O)O[C@H]1C)C[C@H](O)[C@H]2C(=O)O` [AMPHOTERICIN B], for which the IC50 in the data set with Leishmania donovani came to 0.77 µM; with J774.A1, 3.14 µM. For the same compound, in data set [1], the selectivity ratio worked out at 4.08.

`COc1cccc2c1C(=O)c1c(O)c3c(c(O)c1C2=O)C[C@@](O)(C(=O)CO)C[C@@H]3O[C@H]1C[C@H](N)[C@H](O)[C@H](C)O1` [DOXORUBICIN] yielded an IC50 with J774.A1 of 0.02 µM.

`N=C(N)c1ccc(OCCCCCOc2ccc(C(=N)N)cc2)cc1` [PENTAMIDINE]: the IC50 in the data set on Leishmania donovani came to 6.29 µM; with J774.A1, 1.03 µM. In data set [1], the selectivity ratio worked out at 0.16.
